CHO parental Ca: ATP-evoked calcium signal inhibitors, parental CHO, primary screen, counter-screen for OX1R antagonist project, cell-based, fluorescence, Fluo-8 calcium dye | parental CHO-K1, ATP-induced calcium, Fluo-8 fluorescence | AID 463079, 2010 | inhibition, % at 5.6 µM | hit rate 0.63% among 330,000;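 active = inhibition above that plate's mean sample inhibition plus 3 SD, cut at about 26% in these data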;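 also: 0% = ATP-challenged DMSO wells and 100% = DMSO wells without ATP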
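Test system: untransfected parental CHO cell line; also added: ATP stimulus; dosing: 5.6 µM, single dose; signal: calcium-sensitive Fluo-8 fluorescence; measure: percent inhibition of ATP-evoked calcium rise, normalized to controls; benchmarks: low control ATP plus DMSO, high control DMSO only; replication: one well per compound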
GPR7 antag: GPR7 receptor antagonists, primary screen, cell-based, fluorescence, single concentration. Neuropeptides B/W receptor type 1 (Homo sapiens), P48145. GPR7-expressing cells, fluorescence antagonist assay. inhibition, % at 4.4 µM. hit rate 1.1% among 290,000. AID 1861, 2009; in the data active = inhibition above about 16%, passing the limit was not always enough;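 also: cells stimulated with the agonist NPW; 0% = agonist with vehicle and 100% = vehicle without agonist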
Target sequence (P48145 whole entry, looked up): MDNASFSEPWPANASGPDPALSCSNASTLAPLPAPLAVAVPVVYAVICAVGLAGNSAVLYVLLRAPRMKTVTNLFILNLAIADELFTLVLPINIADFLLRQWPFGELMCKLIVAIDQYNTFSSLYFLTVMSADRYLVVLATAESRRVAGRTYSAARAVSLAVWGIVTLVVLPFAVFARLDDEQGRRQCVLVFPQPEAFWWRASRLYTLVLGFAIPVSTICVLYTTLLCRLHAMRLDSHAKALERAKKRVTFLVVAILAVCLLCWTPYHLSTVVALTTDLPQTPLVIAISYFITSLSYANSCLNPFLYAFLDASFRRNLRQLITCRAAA
TAAR1 ag: human TAAR1 agonists, primary screen, Fluo-8 calcium fluorescence, CHO RD-HGA16 cells. vehicle wells 0%, saturating PEA agonist 100%. activation, % at 3 µM. hit rate 0.99% among 360,000;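 active = activation above the mean activation of all test compounds in the run plus 3 SD, cut at about 38% in these data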
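Assay system – CHO-derived RD-HGA16 cells with stable Gα16 and human TAAR1 · Compound dosing – one-point dosing at 3 µM (nominal) · Incubation – 17-24 h seeding, 75 min 37 °C dye, 30 min RT · Measured by – kinetic Fluo-8 calcium fluorescence · Control set – DMSO vehicle as 0%, PEA at EC100 as 100% · Repeats – single well for each compound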
TAAR1 antagonist: human TAAR1 antagonists, primary screen, Fluo-8 calcium fluorescence, CHO RD-HGA16 cells. antagonist. inhibition, % at 3 µM. hit rate 1.5% among 360,000. AID 624466, 2012;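 active = inhibition above a per-plate cutoff, the mean inhibition of test compounds on that plate plus 3 SD, cut at about 49% in these data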;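 also: 0% = DMSO plus EC80 beta-PEA response and 100% = DMSO alone without agonist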
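Test system: hTAAR1-expressing CHO RD-HGA16 cells, Gα16-coupled; Probe or stimulus: EC80 β-phenethylamine stimulus; Compound dosing: single nominal final test compound concentration of 3 µM; Timing: 140 s kinetic read after compound, 140 s after agonist; Signal: Fluo-8 calcium-sensitive fluorescence; Measure: % inhibition of agonist calcium response; Controls: DMSO and EC80 PEA controls.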
OX1R antag-1: OX1R (HCRTR1) antagonists, primary screen, fluorescence, CHO/OX1R cells, Fluo-8 calcium, orexin A | Orexin/Hypocretin receptor type 1 (Homo sapiens), O43613 | Fluo-8 calcium fluorescence | hit rate 0.43% among 330,000 | AID 434989, 2010 | inhibition, % at 5 µM;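 active = inhibition above its plate's threshold, mean inhibition of all tested compounds on the plate plus 3 SD, cut at about 37% in these data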;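 also: 0% = orexin A challenge wells and 100% = SB-334867-A antagonist wells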
OX1R antag-2: antagonists of human orexin 1 receptor (OX1R); Orexin/Hypocretin receptor type 1 (Homo sapiens), O43613; OX1R-expressing cells, FRET antagonist read-out; inhibition, % at 6.6 µM; hit rate 1.8% among 330,000; AID 485270, 2010; in the data active = inhibition mostly above about 38%, no sharp cut-off; inactive = mostly below about 40%;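 also: 0% = agonist challenge alone and 100% = reference antagonist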
Numbers without * were called inactive; · = not tested or not shown. This is a sample that favours compounds with a hit; in the whole collection about 4.6% have one here.

SMILES	CHO parental Ca	GPR7 antag	TAAR1 ag	TAAR1 antagonist	OX1R antag-1	OX1R antag-2
CN(C)CCNc1nc(-c2ccccc2)nnc1C(F)(F)F	-5	-7	4	-18	-13	15
Cc1cc(N2CCNC[C@@H]2C)ccc1N1C[C@@H](C)O[C@@H](C)C1	·	·	3	-5	·	·
O=C(CSc1nnc(Cn2nnc3ccccc32)o1)N(Cc1ccc(Cl)cc1)c1ccccc1	66*	14	18	29	53*	75*
Cc1ccc2c(c1)c1c(n2CC(O)CNC(C)(C)C)CCCC1 (stereo not given)	·	21*	10	0	·	·
C[C@@H]1COC(=O)[C@H](NC(=O)OCC2c3ccccc3-c3ccccc32)C/C=C\C[C@@H](CC(=O)N(CCO)Cc2ccccc2)C(=O)N1	-24	·	·	·	-30	5
CCN(CC(=O)Nc1cc(Cl)ccc1C)C(=O)CCS(=O)(=O)c1ccc(Cl)cc1	-28	-6	5	-8	-34	-6
CC[C@H](C)[C@@H]1NC(=O)c2cc([N+](=O)[O-])cc(I)c2SC[C@@H](C(N)=O)NC(=O)[C@H](CCCCN)NC1=O	-8	-3	7	-1	0	61*
CCn1nc(C)cc1-c1nnc(Sc2ncc([N+](=O)[O-])s2)n1C	24	-1	9	16	8	52*
CC(C)c1c(C(=O)N/N=C/c2ccncc2)nnn1-c1nonc1N	14	6	3	11	-13	11
CCn1c(N2CCN(S(=O)(=O)c3ccc(OC)cc3)CC2)nc2ccccc21	5	-5	34	49*	-3	7
O=C(NCc1ccc(F)cc1)c1cccc2c1C(=O)c1ccc(Cl)cc1S2(=O)=O	·	·	9	0	·	·
COc1cccc(NC(=O)CNC(C)CCC(C)C)c1 (stereo not given)	-7	-7	38*	4	-3	14
COC(=O)c1ccccc1S(=O)(=O)N(CCCO)Cc1cc2c(C)ccc(C)c2[nH]c1=O	-16	-6	12	19	-6	46*
Cc1[nH]c2ccccc2c1CC(=O)Nc1ccc(Nc2cccnc2)c(-c2cc(C(F)(F)F)cc(C(F)(F)F)c2)c1	·	·	1	-7	·	·
CCOC(=O)Cc1csc(SCC(=O)Nc2cc(Cl)ccc2Oc2ccccc2)n1	62*	6	17	88*	61*	54
O=[N+]([O-])c1cccc(NC(=S)NCCc2ccccc2)c1	17	-5	10	23	-20	53*
CCOC(=O)Cc1c(-c2cccc(Cl)c2)nc2c3ccccc3ccn12	·	·	0	33	·	·
COc1ccnc(Oc2ccc(F)cc2)c1C(=O)N/C=N/OCc1ccccc1	-15	9	10	10	3	19
COC(=O)C1=C(C)N(C)C(=NCc2ccccc2C(F)(F)F)NC1CCc1ccccc1 (stereo not given)	·	·	4	0	·	·
CC(C)C[C@H](NC(=O)c1ccccn1)C(=O)N1CCC[C@H]1C(=O)NCc1ccccc1	·	·	4	-8	·	·
CCN(C[C@H]1N[C@@](CC)(C(=O)OC)[C@H]2C(=O)N(Cc3ccccc3)C(=O)[C@@H]12)C(=O)c1ccc(C)cc1	-19	·	11	50*	-14	9
OC(COC(c1ccccc1)c1ccccc1)CN1CCc2ccccc2C1 (stereo not given)	-24	-1	5	-1	-57	12
CCOC(=O)N1CCN(C(=O)c2cn(-c3ccc(C)c(C)c3)c(=O)c3ccccc23)CC1	·	75*	17	-2	·	·
COc1ccc(CN(C(=O)CSc2nnc(-c3ccccc3F)o2)c2ccc(F)cc2)cc1	26*	-22	·	·	7	33
COc1ccc(OC)c(C(c2nnnn2C2CCCC2)N2CCN(c3ccccc3F)CC2)c1 (stereo not given)	-19	28*	10	-9	-28	11
CCn1c2ccccc2c2cc(NC(=O)COc3ccc(OC)cc3)ccc21	-14	-7	13	0	-24	13
Cc1ccc(-n2nc(C)c(Sc3ccccc3[N+](=O)[O-])c2N)cc1	-6	-9	2	8	-27	26
O=C1CCCc2c1cc(C(=O)O)c(=O)n2-c1ccccc1	8	-3	2	4	-11	12
Cn1c(=O)c(C(=O)NCCc2ccc(Cl)cc2)c(O)c2ccccc21	-2	-12	2	-6	-8	3

Screening data from PubChem BioAssay.
